This passage reports Activity, IC50 and selectivity ratio results from ChEMBL document CHEMBL2434856, “Synthesis and in vitro and in vivo evaluation of antimalarial polyamines” (Eur J Med Chem, 2013).

The test system of series [1] is Plasmodium berghei. Kind of series: Antimalarial activity against GFP-transfected Plasmodium berghei ANKA infected in NMRI mouse assessed as reduction of parasitaemia at 20 mg/kg, ip qd for 4 days.
Series [2] concerns L6. The series can be described thus: Cytotoxicity against rat L6 cells. It is filed as cell-based. Summed up:
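Rat skeletal myoblast L6 cell line, tested alongside the P. falciparum K1 assay so that a selectivity index (IC50 L6 / IC50 Pf) could be derived. Read-out is IC50 in µM, reported as the mean of duplicate assays.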

Series [3] deals with Plasmodium berghei. Kind of series: Antimalarial activity against GFP-transfected Plasmodium berghei ANKA infected in NMRI mouse assessed as increase of mean survival time at 20 mg/kg, ip qd for 4 days.
Series [4] has as its system Mus musculus. Kind of series: Acute toxicity in NMRI mouse infected with GFP-transfected Plasmodium berghei ANKA at 100 mg/kg, ip. It is filed as organism-based. On the set-up: dose 100 mg/kg, route intraperitoneal. The following applies: in vivo.
Series [5] in a line: Selectivity index, ratio of IC50 for rat L6 cells to IC50 for erythrocytic stage of chloroquine and pyrimethamine-resistant Plasmodium falciparum K1. The settings on record: read-out: Ratio IC50. Format: toxicity, cell-based. The method in brief: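 Selectivity index calculated as the IC50 against rat L6 skeletal myoblasts divided by the IC50 against the erythrocytic stage of P. falciparum K1, both in µM. Chloroquine served as the positive control in the parasite assay. IC50 values are means of duplicate assays.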

Series [6] relates to Plasmodium falciparum. Kind of series: Antimalarial activity against erythrocytic stage of chloroquine and pyrimethamine-resistant Plasmodium falciparum K1. Format: functional, organism-based. Summed up:
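P. falciparum K1 (chloroquine- and pyrimethamine-resistant), erythrocytic stage, growth inhibition read as IC50 in µM. Chloroquine served as the positive control. Values are means of duplicate assays.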

The test system of series [7] is Plasmodium berghei. The series can be described thus: Antimalarial activity against GFP-transfected Plasmodium berghei ANKA infected in NMRI mouse assessed as reduction of parasitaemia at 50 mg/kg, ip qd for 4 days.
The subject of series [8] is Plasmodium berghei. The series can be described thus: Antimalarial activity against GFP-transfected Plasmodium berghei ANKA infected in NMRI mouse assessed as increase of mean survival time at 50 mg/kg, ip qd for 4 days.
The test system of series [9] is Mus musculus. Kind of series: Acute toxicity in NMRI mouse infected with GFP-transfected Plasmodium berghei ANKA at 150 mg/kg, ip. The settings on record: in vivo. On the set-up: dose 150 mg/kg, route intraperitoneal. It is filed as organism-based.
Series [10] relates to Plasmodium berghei. Kind of series: Antimalarial activity against GFP-transfected Plasmodium berghei ANKA infected in NMRI mouse assessed as increase of mean survival time at 30 mg/kg, ip qd for 4 days.
The test system of series [11] is Plasmodium berghei. The series can be described thus: Antimalarial activity against GFP-transfected Plasmodium berghei ANKA infected in NMRI mouse assessed as reduction of parasitaemia at 30 mg/kg, ip qd for 4 days. On the set-up: scale not given: the % may be the effect or the level left. The following applies: route intraperitoneal.

Structures are written as SMILES. pIC50: −log10 of the molar value. Active and inactive are the calls of the source. The calls are words filed in the database; no cut-off is given here.

As usually defined, the pIC50 is the negative decadic logarithm of the IC50, by convention in mol/L. In the case of `O=C(Cc1ccccc1)NCCCNCCCCCCCCNCCCNC(=O)Cc1ccccc1`, the result in series [1] and in series [3] was inactive. Also, the pIC50 is 4.13 in series [2] and 7.82 in series [6]. Moreover, the Activity result in series [4] was “Toxic”. The selectivity ratio in series [5] stood at 4930.

For `COc1ccc(CCC(=O)NCCCNCCCCCCCCCCCCNCCCNC(=O)CCc2ccc(OC)c(OC)c2)cc1OC`, the pIC50 is 4.24 in series [2] and 7.15 in series [6]. For the same molecule, in series [5], the selectivity ratio came to 803.

As for `COc1ccc(OC)c(CCC(=O)NCCCNCCCCNCCCNC(=O)CCc2cc(OC)ccc2OC)c1`, the pIC50 in series [2] is 4.00; in [6] it was 8.21. For the same molecule, in series [5], the selectivity ratio was found to be 16200.

Regarding `CC(C)(C)OC(=O)N(CCCCCCCCCCCCN(CCCNC(=O)Cc1ccccc1O)C(=O)OC(C)(C)C)CCCNC(=O)Cc1ccccc1O`, the negative logarithm of the IC50 (pIC50) in series [2] is 5.00; in [6], 6.77. The selectivity ratio in series [5] was 59.

For the molecule `COc1ccc(OC)c(C(=O)NCCCNCCCCNCCCNC(=O)c2cc(OC)ccc2OC)c1`, the results for the pIC50 in [2] and in series [6] were 4.12 and 6.03, respectively. Further, the selectivity ratio in series [5] stood at 81.

On to `COc1ccc(OC)c(CC(=O)NCCCN(CCCCCCCCN(CCCNC(=O)Cc2cc(OC)ccc2OC)C(=O)OC(C)(C)C)C(=O)OC(C)(C)C)c1`, for which the figures for the pIC50 in series [2] and in [6] were 5.72 and 7.32, respectively. The selectivity ratio in [5] is 40.

As for `O=C(Cc1ccccc1O)NCCCNCCCCCCCCNCCCNC(=O)Cc1ccccc1O`, the pIC50 was 4.26 in series [2] and 8.89 in series [6]. The selectivity ratio in series [5] was 42300.

`O=C(NCCCNCCCCCCCCCCCCNCCCNC(=O)c1ccccc1)c1ccccc1`: the figures for the pIC50 in [2] and in [6] were 5.16 and 6.80, respectively. The selectivity ratio in [5] is 43.

Turning to `CC(C)(C)OC(=O)N(CCCCCCCCCCCCN(CCCNC(=O)Cc1ccccc1)C(=O)OC(C)(C)C)CCCNC(=O)Cc1ccccc1`, the negative logarithm of the IC50 (pIC50) in [2] is 5.09; in series [6] it was 6.59. Moreover, in series [5], the selectivity ratio stood at 32.

For the molecule `COc1ccc(OC)c(C(=O)NCCCN(CCCCCCCCCCCCN(CCCNC(=O)c2cc(OC)ccc2OC)C(=O)OC(C)(C)C)C(=O)OC(C)(C)C)c1`, the pIC50 in series [2] is 5.74; in series [6], 6.74. Besides, the selectivity ratio in series [5] is 10.

On to `CC(C)(C)OC(=O)N(CCCCCCCCN(CCCNC(=O)Cc1ccccc1O)C(=O)OC(C)(C)C)CCCNC(=O)Cc1ccccc1O`, for which the figures for the pIC50 in series [2] and in series [6] were 4.80 and 6.14, respectively. Further, in series [5], the selectivity ratio stood at 22.

For `COc1ccc(OC)c(C(=O)NCCCNCCCCCCCCCCCCNCCCNC(=O)c2cc(OC)ccc2OC)c1`, the results for the negative logarithm of the IC50 (pIC50) in series [2] and in series [6] were 5.66 and 6.41, respectively. Further, the selectivity ratio in series [5] amounted to 5.6.

For `O=C(CCc1ccccc1)NCCCNCCCCNCCCNC(=O)CCc1ccccc1`, the results for the pIC50 in series [2] and in series [6] were 4.04 and 7.00, respectively. The selectivity ratio in series [5] was found to be 910.

With `COc1ccc(OC)c(CCC(=O)NCCCNCCCCCCCCCCCCNCCCNC(=O)CCc2cc(OC)ccc2OC)c1`, the pIC50 in [2] was 5.19; in [6], 6.96. In addition, the selectivity ratio in series [5] worked out at 59.

With `COc1ccc(CCC(=O)NCCCNCCCCNCCCNC(=O)CCc2ccc(OC)c(OC)c2)cc1OC`, the pIC50 in [2] was 4.14; in series [6] it was 6.34. Further, the selectivity ratio in [5] came to 160.

For the molecule `COc1ccc(CC(=O)NCCCN(CCCCCCCCCCCCN(CCCNC(=O)Cc2ccc(OC)cc2)C(=O)OC(C)(C)C)C(=O)OC(C)(C)C)cc1`, the figures for the pIC50 in series [2] and in series [6] were 5.33 and 6.68, respectively. Besides, in series [5], the selectivity ratio was 22.

With `CC(C)(C)OC(=O)N(CCCCCCCCCCCCN(CCCNC(=O)CCc1ccccc1)C(=O)OC(C)(C)C)CCCNC(=O)CCc1ccccc1`, the pIC50 in [2] was 5.40; in series [6], 6.62. Moreover, in series [5], the selectivity ratio was 17.

As for `O=C(Cc1ccccc1)NCCCNCCCCCCCCCCCCNCCCNC(=O)Cc1ccccc1`, the pIC50 in series [2] was 4.66; in series [6] it was 6.80. Moreover, in series [5], the selectivity ratio came to 138.

With `CC(C)(C)OC(=O)N(CCCCCCCCCCCCN(CCCNC(=O)c1ccccc1O)C(=O)OC(C)(C)C)CCCNC(=O)c1ccccc1O`, the figures for the pIC50 in [2] and in [6] were 4.03 and 6.30, respectively. The selectivity ratio in [5] came to 186.

`O=C(CCc1ccccc1O)NCCCNCCCCNCCCNC(=O)CCc1ccccc1O`: the outcome in series [7] and in series [8] was inactive. Moreover, the values for the pIC50 in series [2] and in [6] were 4.07 and 7.82, respectively. The Activity entry in series [9] is recorded as “Non-toxic”. The selectivity ratio in [5] was 5700.

Take `COc1ccc(OC)c(CC(=O)NCCCNCCCCCCCCNCCCNC(=O)Cc2cc(OC)ccc2OC)c1`: the pIC50 in series [2] is 4.21; in series [6] it was 7.92. Moreover, the selectivity ratio in series [5] was 5080.

On to `CC(C)(C)OC(=O)N(CCCCCCCCN(CCCNC(=O)Cc1ccccc1)C(=O)OC(C)(C)C)CCCNC(=O)Cc1ccccc1`, for which the pIC50 in series [2] is 5.07; in [6], 6.33. For the same molecule, the selectivity ratio in series [5] was determined as 18.

Take `CC(C)(C)OC(=O)N(CCCCCCCCCCCCN(CCCNC(=O)c1ccccc1)C(=O)OC(C)(C)C)CCCNC(=O)c1ccccc1`: the pIC50 is 5.08 in series [2] and 6.80 in series [6]. Also, in series [5], the selectivity ratio was 52.

For the molecule `COc1ccc(OC)c(CC(=O)NCCCNCCCCCCCCCCCCNCCCNC(=O)Cc2cc(OC)ccc2OC)c1`, the pIC50 in [2] is 4.64; in series [6], 6.72. For the same molecule, in [5], the selectivity ratio turned out to be 121.

Consider `O=C(CCc1ccccc1O)NCCCNCCCCCCCCCCCCNCCCNC(=O)CCc1ccccc1O`, for which the pIC50 is 4.21 in series [2] and 8.02 in [6]. The selectivity ratio in [5] stood at 6530.

Regarding `COc1ccccc1CC(=O)NCCCN(CCCCCCCCCCCCN(CCCNC(=O)Cc1ccccc1OC)C(=O)OC(C)(C)C)C(=O)OC(C)(C)C`, the pIC50 in [2] was 5.57; in series [6] it was 6.34. Besides, the selectivity ratio in series [5] was 5.9.

Turning to `COc1ccc(OC)c(CC(=O)NCCCN(CCCCCCCCCCCCN(CCCNC(=O)Cc2cc(OC)ccc2OC)C(=O)OC(C)(C)C)C(=O)OC(C)(C)C)c1`, the results for the pIC50 in series [2] and in series [6] were 5.66 and 6.80, respectively. In addition, in [5], the selectivity ratio is 14.

Consider `O=C(CCc1ccccc1)NCCCNCCCCCCCCCCCCNCCCNC(=O)CCc1ccccc1`, for which the pIC50 in series [2] is 5.16; in series [6], 7.14. Moreover, the selectivity ratio in series [5] came out at 95.

Take `COc1ccccc1CC(=O)NCCCNCCCCCCCCCCCCNCCCNC(=O)Cc1ccccc1OC`: the pIC50 in [2] is 4.68; in series [6] it was 7.11. In series [5], the selectivity ratio turned out to be 269.

As for `O=C(Cc1ccccc1O)NCCCNCCCCCCCCCCCCNCCCNC(=O)Cc1ccccc1O`, the pIC50 in series [2] was 4.38; in series [6], 8.07. In [5], the selectivity ratio is 4880.

As for `CC(C)(C)OC(=O)N(CCCCCCCCCCCCN(CCCNC(=O)CCc1ccccc1O)C(=O)OC(C)(C)C)CCCNC(=O)CCc1ccccc1O`, the negative logarithm of the IC50 (pIC50) in series [2] is 5.44; in series [6], 6.89. Moreover, the selectivity ratio in series [5] came to 28.

In the case of `COc1ccc(CCC(=O)NCCCN(CCCCCCCCCCCCN(CCCNC(=O)CCc2ccc(OC)c(OC)c2)C(=O)OC(C)(C)C)C(=O)OC(C)(C)C)cc1OC`, the pIC50 in series [2] was 5.60; in [6], 7.18. Also, the selectivity ratio in [5] stood at 38.

Turning to `O=C(NCCCNCCCCNCCCNC(=O)c1ccccc1)c1ccccc1`, the negative logarithm of the IC50 (pIC50) in series [2] is 4.05; in [6] it was 6.35. The selectivity ratio in [5] is 200.

In the case of `O=C(Cc1ccccc1O)NCCCNCCCCNCCCNC(=O)Cc1ccccc1O`, the result in series [10] was inactive. The figures for the Activity result in series [9] and in series [11] were “Toxic” and 27.9%, respectively.

Take `COc1ccc(OC)c(CCC(=O)NCCCN(CCCCCCCCCCCCN(CCCNC(=O)CCc2cc(OC)ccc2OC)C(=O)OC(C)(C)C)C(=O)OC(C)(C)C)c1`: the pIC50 is 5.64 in series [2] and 6.74 in series [6]. Also, the selectivity ratio in series [5] is 13.

For `O=C(NCCCNCCCCCCCCCCCCNCCCNC(=O)c1ccccc1O)c1ccccc1O`, the figures for the negative logarithm of the IC50 (pIC50) in series [2] and in [6] were 5.60 and 6.42, respectively. In addition, the selectivity ratio in [5] was 6.6.

In the case of `O=C(NCCCNCCCCNCCCNC(=O)c1ccccc1O)c1ccccc1O`, the pIC50 was 4.08 in [2] and 5.72 in [6]. Moreover, the selectivity ratio in [5] stood at 44.

For the molecule `COc1ccc(CC(=O)NCCCNCCCCCCCCCCCCNCCCNC(=O)Cc2ccc(OC)cc2)cc1`, the pIC50 in series [2] was 4.72; in [6], 6.70. For the same molecule, in series [5], the selectivity ratio is 95.
